From PMC9924099 (Journal of medicinal chemistry, 2021)
Read-outs that look alike come from different tables or passages of the source.

Columns and labels:
[1] = test system: p53^R280K MDA-MB-231 cells; assay: WST-1 cell proliferation assay; format: cell-based, human; settings: for IC50: Homo sapiens, read-out: IC50, inhibition of cell proliferation
[2] = test system: p53^R273H MDA-MB-468 cells; assay: WST-1 cell proliferation assay; format: cell-based, human; settings: Homo sapiens, read-out: IC50, inhibition of cell proliferation
[3] = test system: WT p53 MCF-7 cells; assay: WST-1 cell proliferation assay; format: cell-based, human; settings: MCF-7, 24 h or 72 h; compared to mutant p53 cells
Outline: (§1)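 WST-1 assay. Test compound in DMSO was added to cells at 40,000 cells/ml, giving 1% DMSO final, and plated at 4,000 cells/well in duplicate; medium-only wells served as background. Incubation was 24 h or 72 h at 37 °C, then WST-1 for 2 h and OD450 read. Proliferation is expressed as % of DMSO control; triplicate experiments. MCF-7 grown in RPMI 1640, MDA-MB-436 in DMEM.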

[4] = test system: p53 null MDA-MB-436 cells; assay: WST-1 cell proliferation assay; format: cell-based, human; settings: MDA-MB-436, 24 h and 72 h; compared to MDA-MB-231 or MDA-MB-468
Outline: as §1

[5] = test system: mammary epithelial cells (MCF10A); assay: Proliferation of normal cells; format: cell-based, human
[6] = test system: colon cells (CCD841); assay: Proliferation of normal cells; format: cell-based, human
[7] = Log P determination; format: physicochemical; settings: octanol/sodium phosphate buffer (pH 7.4)
[8] = test system: p53 knockdown MDA-MB-468 cells; assay: WST-1 proliferation after p53 siRNA knockdown; format: cell-based, human; settings: p53 siRNA MDA-MB-468 vs NS siRNA cells
Outline: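 MDA-MB-468 cells at 50–60% confluence received p53 SMARTpool siRNA or non-specific siRNA (0.430 nmol with Lipofectamine 2000 in Opti-MEM, 5 h), with a second transfection 24 h later. At 72 h after the first transfection, cells were treated with test compound or DMSO. Proliferation was then measured by WST-1 as % of DMSO.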

[9] = test system: p53^R280K MDA-MB-231 cells; assay: Annexin V staining; format: cell-based, human; settings: MDA-MB-231, 6 μM or 12 μM, 24 h
[10] = test system: p53^R273H MDA-MB-468 cells; assay: Annexin V staining; format: cell-based, human; settings: MDA-MB-468, 6 μM or 12 μM, 24 h
[11] = test system: WT p53 MCF-7 cells; assay: Annexin V staining; format: cell-based, human; settings: MCF-7, 24 h
Outline: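 After 24 h exposure to test compound or DMSO, MCF-7 cells (RPMI 1640, 10% FBS, 1% penicillin/streptomycin, 1% L-glutamine) were scraped, PBS-washed and taken up in Annexin V binding buffer. They were stained with fluorochrome-conjugated Annexin V for 15 min at RT in the dark, then PI staining solution was added. Flow cytometry read-out; % Annexin V-positive cells expressed relative to DMSO.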

[12] = target: p53^R280K in MDA-MB-231 cells (Homo sapiens, UniProt P04637, R280K); assay: Western blot of p53 expression; format: cell-based; settings: MDA-MB-231, 6 μM or 12 μM, 24 h
Outline: (§2)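 Cells were treated 24 h with 6 μM or 12 μM test compound or DMSO and lysed in NP-40/Tris-Cl pH 8.0 buffer with protease inhibitors. Load on 4–12% SDS-PAGE was 20 μg for MDA-MB-231 and MDA-MB-468 or 50 μg for MCF-7. After PVDF transfer, blots were probed with p53 DO-1 antibody, reprobed for GAPDH as loading control and developed by ECL.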

[13] = target: p53^R273H in MDA-MB-468 cells (Homo sapiens, UniProt P04637, R273H); assay: Western blot of p53 expression; format: cell-based; settings: MDA-MB-468, 6 μM or 12 μM, 24 h
Outline: as §2

[14] = target: WT p53 in MCF-7 cells (Homo sapiens, UniProt P04637); assay: Western blot of p53 expression; format: cell-based; settings: MCF-7, 6 μM or 12 μM, 24 h
Outline: as §2

[15] = test system: p53^R280K MDA-MB-231 cells; assay: qRT-PCR gene expression; format: cell-based, human
Outline: (§3)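 Cells were exposed to 6 μM test compound or DMSO for 4 h. RNA was extracted and reverse-transcribed, and transcripts were quantified by TaqMan qRT-PCR normalised to GAPDH. Values are means with SD from triplicates of repeated experiments.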

[16] = test system: p53^R273H MDA-MB-468 cells; assay: qRT-PCR gene expression; format: cell-based, human
Outline: as §3

[17] = test system: WT p53 MCF-7 cells; assay: qRT-PCR gene expression; format: cell-based, human
Outline: as §3

[18] = test system: p53^R280K MDA-MB-231 cells; assay: Flow-cytometric cell cycle analysis; format: cell-based, human; settings: MDA-MB-231, 6 μM, 24 h; DMSO 42.9%
[19] = test system: ATM in MDA-MB-231 cells; assay: Western blot of pATM S1981; format: cell-based, human; settings: MDA-MB-231, 6 μM, 24 h
Outline: (§4)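 Cells were treated 24 h with 6 μM test compound or DMSO and lysed in NP-40 buffer; 250 μg lysate was run on 4–12% SDS-PAGE and transferred to PVDF. Probing used anti-pATM Ser1981 (1:500) with HRP anti-mouse IgG (1:1000) and ECL detection, then reprobing with anti-GAPDH (1:5000). Experiments were done in triplicate.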

[20] = test system: ATM in MDA-MB-468 cells; assay: Western blot of pATM S1981; format: cell-based, human; settings: MDA-MB-468, 6 μM, 24 h
Outline: as §4

[21] = test system: ATM in WT p53 MCF-7 cells; assay: Western blot of pATM S1981; format: cell-based, human; settings: MCF-7, 6 μM, 24 h
Outline: as §4

[22] = test system: caspase 3 and PARP1 in p53^R280K MDA-MB-231 cells; assay: Western blot of caspase 3 and PARP1; format: cell-based, human; settings: MDA-MB-231, 24 h
Outline: (§5)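 Cells grown in RPMI 1640 with 10% FBS, 1% penicillin/streptomycin and 1% L-glutamine, then given test compound or DMSO control for 24 h. Lysed 30 min on ice in Tris-Cl pH 8.0/NaCl/glycerol/NP-40/EDTA buffer with protease inhibitors, then cleared. 100 μg lysate run on 4-12% SDS-PAGE, transferred to PVDF, probed with anti-PARP and anti-caspase 3 (1:1000 each). ECL detection.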

[23] = test system: caspase 3 and PARP1 in p53^R273H MDA-MB-468 cells; assay: Western blot of caspase 3 and PARP1; format: cell-based, human; settings: MDA-MB-468, 24 h
Outline: as §5

[24] = test system: caspase 3 and PARP1 in WT p53 MCF-7 cells; assay: Western blot of caspase 3 and PARP1; format: cell-based, human; settings: MCF-7 (caspase 3-deficient), 24 h
Outline: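 MCF-7 cells were treated with test compound or DMSO for 24 h and lysed on ice for 30 min (20 mM Tris-Cl pH 8.0, 137 mM NaCl, 10% glycerol, 1% NP-40, 2 mM EDTA, protease inhibitors). Lysates were cleared at 18,500 × g. 100 μg lysate was run on 4–12% SDS-PAGE, transferred to PVDF and probed with anti-PARP and anti-caspase 3 (1:1000), HRP secondary and ECL. GAPDH served as loading control.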

[25] = human, in vivo; cited from earlier work

S=C=NCCCC12CC3CC(CC(C3)C1)C2 [Ad-ITC 6, 1-Isothiocyanato-3-(adamantan-1-yl)propane]
IC50 ([1]; MDA-MB-231, 24 h): 12 to 24 µM
IC50 ([1]; MDA-MB-231, 72 h): 12 to 24 µM
inhibition of cell proliferation (in words) ([1]; MDA-MB-231, 24 h or 72 h): dose-dependent activity
IC50 ([2]; MDA-MB-468, 24 h): 12 to 24 µM
IC50 ([2]; MDA-MB-468, 72 h): 12 to 24 µM
inhibition of cell proliferation / sensitivity (in words) [3]: remarkably less sensitive
sensitivity of cell proliferation (in words) [4]: significantly reduced sensitivity
IC50 compared with mutant p53 tumor cells (in words) [5]: significantly higher
IC50 compared with mutant p53 tumor cells (in words) [6]: significantly higher
logP at 18 h [7]: 5.17
sensitivity of cell proliferation (in words) [8]: markedly reduced sensitivity
increase in Annexin V stained cells compared to DMSO [9]: 2.0-5.1 fold
increase in Annexin V stained cells compared to DMSO [10]: 2.0-5.1 fold
increase in Annexin V stained cells compared to DMSO [11]: did not display any significant increase
mutant p53 expression (western blot) [12]: differential decrease in the expression of mutant p53
mutant p53 expression (western blot) [13]: differential decrease in the expression of mutant p53
WT p53 expression (western blot) [14]: did not decrease WT p53 expression
expression of canonical p53 targets p21 and NOXA ([15]; MDA-MB-231, 6 μM, 4 h): enhanced the expression of the canonical p53 targets p21 and NOXA
p53 mRNA levels ([15]; MDA-MB-231, 4 h): remained unchanged
expression of MDM2 ([16]; MDA-MB-468, 6 μM): enhanced the expression of MDM2
expression of canonical p53 targets p21 and NOXA ([16]; MDA-MB-468, 6 μM, 4 h): enhanced the expression of the canonical p53 targets p21 and NOXA
p53 mRNA levels ([16]; MDA-MB-468, 4 h): remained unchanged
expression of MDM2 ([17]; MCF-7, 6 μM): enhanced the expression of MDM2
expression of canonical p53 targets p21 and NOXA ([17]; MCF-7, 6 μM, 4 h): upregulated expression of p21 and NOXA
p53 mRNA level ([17]; MCF-7, 4 h): increase in the p53 mRNA level
cells in G1 phase [18]: 48.2%
phosphorylation of ATM at S1981 [19]: phosphorylation of ATM at S1981
phosphorylation of ATM at S1981 [20]: phosphorylation of ATM at S1981
pATM-S1981 [21]: absent
levels of uncleaved caspase 3, uncleaved PARP1 and cleaved-PARP1 [22]: significant decrease in the levels of uncleaved caspase 3 and PARP1
levels of uncleaved caspase 3, uncleaved PARP1 and cleaved-PARP1 [23]: significant decrease in the levels of uncleaved caspase 3 and PARP1
levels of uncleaved PARP1 and cleaved-PARP1 [24]: did not detect any significant decrease in the levels of uncleaved PARP1 or accumulation of cleaved-PARP1 fragments

S=C=NCCc1ccccc1 [PEITC, Phenethyl isothiocyanate, reference compound]
inhibition of cell proliferation / sensitivity (in words) [3]: considerably less sensitive
logP at 18 h [7]: 3.5
mutant p53 expression (western blot) [12]: significant decrease
mutant p53 expression (western blot) [13]: significant decrease
WT p53 expression (western blot) [14]: increase in p53 levels
levels of uncleaved caspase 3, uncleaved PARP1 and cleaved-PARP1 [22]: significant decrease in the levels of uncleaved caspase 3 and accumulation of cleaved-PARP1 fragments
levels of uncleaved caspase 3, uncleaved PARP1 and cleaved-PARP1 [23]: significant decrease in the levels of uncleaved caspase 3 and accumulation of cleaved-PARP1 fragments
levels of uncleaved PARP1 and cleaved-PARP1 [24]: significant decrease in the levels of uncleaved PARP1 and accumulation of cleaved-PARP1
estimated half-life [25]: ~ 2.4 h
